Results on one molecule are retold here after PubChem BioAssay AID624393 (The Scripps Research Institute Molecular Screening Center, 2012).

By IC50 is commonly meant the concentration at which inhibition is half-maximal.

The target in this experiment is Induced myeloid leukemia cell differentiation protein Mcl-1 (Homo sapiens) (UniProt Q07820). In words: MCL1 binding to BIM-BH3 peptide, inhibitors, late-stage follow-up, biochemical, fluorescence polarization, assay provider data, probe compound (AID 624393). As to conditions: GST-MCL1 / FITC-Bim BH3 peptide. The gist of the method: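 signal = fluorescence polarization (mP) | assay system = E. coli-expressed GST-MCL1 fusion protein with FITC-labelled Bim BH3 peptide | input = GST-MCL1 fusion protein at 12.5 nM | doses = compound dilution series in DMSO | buffer or medium = PBS with 0.001% Brij | times = 20 min at room temperature | probe or stimulus = FITC-labelled Bim BH3 peptide probe at 4 nM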
Induced myeloid leukemia cell differentiation protein Mcl-1 (Homo sapiens), sequence (Q07820 whole entry, looked up, the tested form may be a part): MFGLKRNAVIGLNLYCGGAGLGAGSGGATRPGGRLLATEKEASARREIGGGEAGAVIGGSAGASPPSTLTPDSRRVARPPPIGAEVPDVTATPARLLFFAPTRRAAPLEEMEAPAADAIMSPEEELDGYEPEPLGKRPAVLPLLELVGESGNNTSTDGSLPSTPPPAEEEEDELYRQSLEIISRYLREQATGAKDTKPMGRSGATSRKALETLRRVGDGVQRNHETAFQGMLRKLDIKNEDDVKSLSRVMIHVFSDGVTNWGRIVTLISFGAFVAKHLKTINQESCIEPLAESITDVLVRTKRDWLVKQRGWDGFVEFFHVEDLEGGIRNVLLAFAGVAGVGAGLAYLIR
On the technique in general: Fluorescence polarisation rises when a labelled molecule tumbles more slowly, as on binding a larger partner.

Where “and” joins values, the source holds several entries; their conditions need not be identical. Equal values may be shown once.

As for `CCN1CCN(C(c2ccc(C(F)(F)F)cc2)c2ccc3cccnc3c2O)CC1` (stereo unspecified), the IC50 is 250 nM and 310 nM.
